Measurements published in ChEMBL document CHEMBL3352666, “Human Toll-like receptor 8-selective agonistic activities in 1-alkyl-1H-benzimidazol-2-amines” (J Med Chem, 2014).
Active and inactive are the calls of the source.

What was measured:
Assay type in all cases: cell-based
[1] = target: Toll-like receptor 2 (Homo sapiens) (UniProt O60603); assay: Agonist activity at human TLR2 stably expressed in HEK293 cells co-expressing secreted alkaline phosphatase assessed as NF-kappaB induction by liquid handler-assisted reporter gene assay
Sequence of Toll-like receptor 2 (Homo sapiens) (O60603 whole entry): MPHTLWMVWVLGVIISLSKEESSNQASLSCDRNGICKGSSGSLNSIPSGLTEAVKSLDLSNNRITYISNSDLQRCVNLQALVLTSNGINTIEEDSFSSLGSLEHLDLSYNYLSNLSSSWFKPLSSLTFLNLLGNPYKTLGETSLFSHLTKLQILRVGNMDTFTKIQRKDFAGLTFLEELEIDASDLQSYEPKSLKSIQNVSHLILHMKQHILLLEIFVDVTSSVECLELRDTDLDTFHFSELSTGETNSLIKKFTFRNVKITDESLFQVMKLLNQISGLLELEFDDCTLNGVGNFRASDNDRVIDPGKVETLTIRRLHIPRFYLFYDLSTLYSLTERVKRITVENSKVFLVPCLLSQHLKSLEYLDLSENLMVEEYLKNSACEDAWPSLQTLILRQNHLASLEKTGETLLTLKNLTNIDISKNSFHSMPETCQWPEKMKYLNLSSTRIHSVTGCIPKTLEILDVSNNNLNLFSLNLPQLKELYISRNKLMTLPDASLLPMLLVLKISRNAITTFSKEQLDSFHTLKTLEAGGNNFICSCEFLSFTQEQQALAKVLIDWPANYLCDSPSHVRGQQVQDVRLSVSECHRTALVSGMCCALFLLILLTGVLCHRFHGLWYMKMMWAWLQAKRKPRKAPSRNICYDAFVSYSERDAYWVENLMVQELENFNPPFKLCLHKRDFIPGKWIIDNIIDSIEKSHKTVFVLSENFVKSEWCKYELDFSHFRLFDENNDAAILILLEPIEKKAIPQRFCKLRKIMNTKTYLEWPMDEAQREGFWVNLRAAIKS
How it was run: (§1)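 HEK293 reporter cells stably co-transfected with the respective human TLR or NOD receptor plus NF-κB/AP-1-driven secreted alkaline phosphatase, kept in selection medium. About 10^5 cells/ml were incubated with graded concentrations of test compound in 384-well format. Supernatant sAP was read colorimetrically at 620 nm with an alkaline phosphatase-specific chromogen in detection medium.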

[2] = target: Toll-like receptor 3 (Homo sapiens) (UniProt O15455); assay: Agonist activity at human TLR3 stably expressed in HEK293 cells co-expressing secreted alkaline phosphatase assessed as NF-kappaB induction by liquid handler-assisted reporter gene assay; how it was run: as §1
Sequence of Toll-like receptor 3 (Homo sapiens) (O15455 whole entry): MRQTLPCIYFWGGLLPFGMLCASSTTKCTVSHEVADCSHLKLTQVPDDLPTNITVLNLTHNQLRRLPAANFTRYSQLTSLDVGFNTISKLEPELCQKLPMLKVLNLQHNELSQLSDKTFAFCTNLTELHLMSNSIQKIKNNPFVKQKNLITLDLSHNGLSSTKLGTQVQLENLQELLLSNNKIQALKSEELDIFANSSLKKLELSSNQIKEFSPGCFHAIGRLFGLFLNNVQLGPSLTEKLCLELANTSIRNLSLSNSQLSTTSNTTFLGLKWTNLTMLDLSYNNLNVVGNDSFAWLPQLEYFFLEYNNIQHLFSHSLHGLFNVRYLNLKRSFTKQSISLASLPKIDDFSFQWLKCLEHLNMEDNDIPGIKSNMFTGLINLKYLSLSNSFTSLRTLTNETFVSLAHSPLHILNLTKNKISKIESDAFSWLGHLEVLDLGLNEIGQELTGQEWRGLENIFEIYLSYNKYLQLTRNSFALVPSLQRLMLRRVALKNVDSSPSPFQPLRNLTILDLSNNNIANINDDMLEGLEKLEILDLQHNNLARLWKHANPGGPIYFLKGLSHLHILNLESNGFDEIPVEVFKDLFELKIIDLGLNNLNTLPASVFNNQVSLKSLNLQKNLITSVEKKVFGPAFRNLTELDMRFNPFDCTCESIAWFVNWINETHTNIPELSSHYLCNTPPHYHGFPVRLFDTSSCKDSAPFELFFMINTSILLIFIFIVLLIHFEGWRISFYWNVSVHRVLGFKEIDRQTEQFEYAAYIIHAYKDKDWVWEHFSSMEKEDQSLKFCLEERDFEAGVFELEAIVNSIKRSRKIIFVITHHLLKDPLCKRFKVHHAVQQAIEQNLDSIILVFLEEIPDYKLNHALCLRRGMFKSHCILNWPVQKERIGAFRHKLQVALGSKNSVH

[3] = target: Toll-like receptor 4 (Homo sapiens) (UniProt O00206); assay: Agonist activity at human TLR4 stably expressed in HEK293 cells co-expressing secreted alkaline phosphatase assessed as NF-kappaB induction by liquid handler-assisted reporter gene assay; how it was run: as §1
Sequence of Toll-like receptor 4 (Homo sapiens) (O00206 whole entry): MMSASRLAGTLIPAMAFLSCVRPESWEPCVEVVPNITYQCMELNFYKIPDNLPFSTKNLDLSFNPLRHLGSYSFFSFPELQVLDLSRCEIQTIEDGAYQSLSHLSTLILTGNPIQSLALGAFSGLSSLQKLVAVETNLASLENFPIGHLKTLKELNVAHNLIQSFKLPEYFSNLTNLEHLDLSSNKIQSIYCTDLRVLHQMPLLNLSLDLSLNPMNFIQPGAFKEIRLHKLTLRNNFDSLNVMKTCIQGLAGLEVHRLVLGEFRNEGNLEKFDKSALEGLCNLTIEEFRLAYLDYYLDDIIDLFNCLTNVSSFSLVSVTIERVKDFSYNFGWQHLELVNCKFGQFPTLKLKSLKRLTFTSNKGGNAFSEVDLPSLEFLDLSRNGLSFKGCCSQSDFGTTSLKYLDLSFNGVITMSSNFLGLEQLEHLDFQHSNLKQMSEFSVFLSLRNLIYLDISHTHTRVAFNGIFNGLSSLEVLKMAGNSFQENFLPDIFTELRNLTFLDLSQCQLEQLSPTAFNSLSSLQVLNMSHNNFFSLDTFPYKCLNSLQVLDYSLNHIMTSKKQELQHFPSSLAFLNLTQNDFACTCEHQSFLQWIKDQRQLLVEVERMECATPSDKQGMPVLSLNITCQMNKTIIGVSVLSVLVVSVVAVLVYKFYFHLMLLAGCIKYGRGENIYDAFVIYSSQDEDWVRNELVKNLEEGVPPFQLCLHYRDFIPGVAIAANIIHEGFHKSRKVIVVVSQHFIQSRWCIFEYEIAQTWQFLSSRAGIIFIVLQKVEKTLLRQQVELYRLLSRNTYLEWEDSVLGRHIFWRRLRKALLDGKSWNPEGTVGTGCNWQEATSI

[4] = target: Toll-like receptor 5 (Homo sapiens) (UniProt O60602); assay: Agonist activity at human TLR5 stably expressed in HEK293 cells co-expressing secreted alkaline phosphatase assessed as NF-kappaB induction by liquid handler-assisted reporter gene assay; how it was run: as §1
Sequence of Toll-like receptor 5 (Homo sapiens) (O60602 whole entry): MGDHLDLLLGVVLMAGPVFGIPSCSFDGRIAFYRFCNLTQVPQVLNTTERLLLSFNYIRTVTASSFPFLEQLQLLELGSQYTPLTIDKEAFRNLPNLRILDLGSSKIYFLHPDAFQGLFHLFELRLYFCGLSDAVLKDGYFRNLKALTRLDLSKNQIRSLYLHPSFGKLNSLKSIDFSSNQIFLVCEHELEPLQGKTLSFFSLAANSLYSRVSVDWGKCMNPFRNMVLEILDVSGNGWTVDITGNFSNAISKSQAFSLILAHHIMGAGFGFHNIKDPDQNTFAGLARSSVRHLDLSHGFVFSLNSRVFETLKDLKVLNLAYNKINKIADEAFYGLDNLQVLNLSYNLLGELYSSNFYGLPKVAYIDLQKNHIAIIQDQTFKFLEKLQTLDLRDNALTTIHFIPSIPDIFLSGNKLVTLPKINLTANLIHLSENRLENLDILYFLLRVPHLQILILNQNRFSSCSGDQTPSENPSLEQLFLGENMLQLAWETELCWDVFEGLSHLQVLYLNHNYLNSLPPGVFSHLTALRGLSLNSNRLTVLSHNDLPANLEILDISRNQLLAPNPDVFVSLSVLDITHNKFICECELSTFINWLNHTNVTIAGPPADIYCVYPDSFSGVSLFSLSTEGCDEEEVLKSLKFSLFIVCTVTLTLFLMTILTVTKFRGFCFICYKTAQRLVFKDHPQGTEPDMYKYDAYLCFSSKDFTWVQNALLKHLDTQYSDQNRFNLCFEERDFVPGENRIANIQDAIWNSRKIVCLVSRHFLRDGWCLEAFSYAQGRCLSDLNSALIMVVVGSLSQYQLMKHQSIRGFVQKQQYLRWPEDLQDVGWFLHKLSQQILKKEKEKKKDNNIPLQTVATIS

[5] = target: T1, Toll-like receptor 7 (Homo sapiens) (UniProt Q9NYK1); assay: Agonist activity at human TLR7 stably expressed in HEK293 cells co-expressing secreted alkaline phosphatase assessed as NF-kappaB induction by liquid handler-assisted reporter gene assay; how it was run: as §1
T1 sequence (whole entry): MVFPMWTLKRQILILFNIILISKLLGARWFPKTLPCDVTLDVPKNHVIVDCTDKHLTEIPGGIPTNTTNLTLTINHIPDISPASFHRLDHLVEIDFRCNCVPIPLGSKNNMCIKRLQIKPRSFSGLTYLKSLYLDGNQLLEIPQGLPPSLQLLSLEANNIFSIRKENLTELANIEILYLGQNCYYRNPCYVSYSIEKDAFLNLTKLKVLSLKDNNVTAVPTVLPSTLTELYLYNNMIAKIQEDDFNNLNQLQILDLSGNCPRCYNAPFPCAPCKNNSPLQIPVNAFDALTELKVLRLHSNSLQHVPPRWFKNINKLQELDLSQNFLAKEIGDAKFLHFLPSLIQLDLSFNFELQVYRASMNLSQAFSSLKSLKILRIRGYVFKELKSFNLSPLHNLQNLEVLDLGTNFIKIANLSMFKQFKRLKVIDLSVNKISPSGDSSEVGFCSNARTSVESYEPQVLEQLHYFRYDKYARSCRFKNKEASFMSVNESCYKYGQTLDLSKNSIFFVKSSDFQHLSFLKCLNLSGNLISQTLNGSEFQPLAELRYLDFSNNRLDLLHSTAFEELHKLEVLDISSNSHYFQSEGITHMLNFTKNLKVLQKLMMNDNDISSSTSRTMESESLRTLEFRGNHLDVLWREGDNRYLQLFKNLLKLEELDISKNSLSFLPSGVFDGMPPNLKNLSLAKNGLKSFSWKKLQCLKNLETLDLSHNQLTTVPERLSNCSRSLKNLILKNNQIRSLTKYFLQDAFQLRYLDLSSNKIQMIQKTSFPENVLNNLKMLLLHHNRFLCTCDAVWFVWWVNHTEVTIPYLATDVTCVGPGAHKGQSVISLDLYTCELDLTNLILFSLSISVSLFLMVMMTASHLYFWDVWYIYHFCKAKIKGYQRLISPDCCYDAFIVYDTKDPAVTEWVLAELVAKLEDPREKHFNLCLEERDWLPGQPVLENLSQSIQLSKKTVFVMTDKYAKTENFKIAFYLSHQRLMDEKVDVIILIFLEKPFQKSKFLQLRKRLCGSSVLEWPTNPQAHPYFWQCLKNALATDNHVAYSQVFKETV

[6] = target: T2, Toll-like receptor 9 (Homo sapiens) (UniProt Q9NR96); assay: Agonist activity at human TLR9 stably expressed in HEK293 cells co-expressing secreted alkaline phosphatase assessed as NF-kappaB induction by liquid handler-assisted reporter gene assay; how it was run: as §1
T2 sequence (whole entry): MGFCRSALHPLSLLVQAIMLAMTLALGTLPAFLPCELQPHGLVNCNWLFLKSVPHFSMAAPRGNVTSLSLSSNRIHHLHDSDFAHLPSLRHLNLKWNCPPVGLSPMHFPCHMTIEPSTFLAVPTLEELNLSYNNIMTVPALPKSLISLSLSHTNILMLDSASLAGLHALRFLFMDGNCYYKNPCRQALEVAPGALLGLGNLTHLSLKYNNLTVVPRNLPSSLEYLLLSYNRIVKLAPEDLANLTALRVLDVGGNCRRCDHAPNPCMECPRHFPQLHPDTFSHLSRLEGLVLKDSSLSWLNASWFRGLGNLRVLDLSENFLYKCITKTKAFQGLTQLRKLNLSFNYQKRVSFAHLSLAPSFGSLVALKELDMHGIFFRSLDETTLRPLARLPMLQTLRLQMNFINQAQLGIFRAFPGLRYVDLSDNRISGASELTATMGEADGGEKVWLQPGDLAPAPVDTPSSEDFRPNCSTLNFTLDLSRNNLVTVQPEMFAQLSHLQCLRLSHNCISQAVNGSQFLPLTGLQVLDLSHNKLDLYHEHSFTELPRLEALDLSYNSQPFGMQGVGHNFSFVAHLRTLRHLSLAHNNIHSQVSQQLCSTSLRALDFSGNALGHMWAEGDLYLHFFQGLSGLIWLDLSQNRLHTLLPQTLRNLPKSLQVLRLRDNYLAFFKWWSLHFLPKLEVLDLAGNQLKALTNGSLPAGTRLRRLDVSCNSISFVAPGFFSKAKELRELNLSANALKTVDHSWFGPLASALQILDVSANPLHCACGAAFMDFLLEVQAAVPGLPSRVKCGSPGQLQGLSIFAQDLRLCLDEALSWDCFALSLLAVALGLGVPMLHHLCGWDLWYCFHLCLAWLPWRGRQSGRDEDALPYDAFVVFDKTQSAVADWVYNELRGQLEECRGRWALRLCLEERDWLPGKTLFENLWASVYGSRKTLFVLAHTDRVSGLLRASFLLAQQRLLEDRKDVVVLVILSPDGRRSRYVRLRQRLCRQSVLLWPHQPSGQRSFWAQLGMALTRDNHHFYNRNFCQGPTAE

[7] = target: T3, Nucleotide-binding oligomerization domain-containing protein 1 (Homo sapiens) (UniProt Q9Y239); assay: Agonist activity at human NOD1 stably expressed in HEK293 cells co-expressing secreted alkaline phosphatase assessed as NF-kappaB induction by liquid handler-assisted reporter gene assay; how it was run: as §1
T3 sequence (whole entry): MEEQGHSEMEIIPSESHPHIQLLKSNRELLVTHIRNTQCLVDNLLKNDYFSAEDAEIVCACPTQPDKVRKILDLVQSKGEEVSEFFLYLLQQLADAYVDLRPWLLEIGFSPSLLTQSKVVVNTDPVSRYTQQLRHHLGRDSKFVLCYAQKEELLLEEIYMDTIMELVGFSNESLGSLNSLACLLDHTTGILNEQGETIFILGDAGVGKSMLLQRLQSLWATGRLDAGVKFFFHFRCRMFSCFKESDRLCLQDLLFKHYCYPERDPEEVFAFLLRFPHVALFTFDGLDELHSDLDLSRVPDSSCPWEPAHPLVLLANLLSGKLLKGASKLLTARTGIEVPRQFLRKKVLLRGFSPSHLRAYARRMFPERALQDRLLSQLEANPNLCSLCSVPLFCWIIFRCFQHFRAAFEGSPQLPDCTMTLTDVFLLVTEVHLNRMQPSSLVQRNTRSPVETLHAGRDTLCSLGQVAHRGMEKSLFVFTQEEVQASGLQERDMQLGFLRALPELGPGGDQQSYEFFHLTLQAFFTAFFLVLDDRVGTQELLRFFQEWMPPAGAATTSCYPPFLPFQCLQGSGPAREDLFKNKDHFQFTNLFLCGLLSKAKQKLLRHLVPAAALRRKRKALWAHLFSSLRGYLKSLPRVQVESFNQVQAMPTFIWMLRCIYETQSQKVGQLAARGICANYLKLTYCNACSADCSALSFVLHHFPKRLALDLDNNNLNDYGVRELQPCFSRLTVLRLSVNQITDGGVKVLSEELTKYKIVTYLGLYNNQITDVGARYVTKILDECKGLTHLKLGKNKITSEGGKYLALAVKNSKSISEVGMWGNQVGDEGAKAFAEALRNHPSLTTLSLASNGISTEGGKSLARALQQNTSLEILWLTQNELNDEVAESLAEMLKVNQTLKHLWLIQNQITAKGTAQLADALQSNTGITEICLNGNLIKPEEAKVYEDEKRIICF

[8] = target: Nucleotide-binding oligomerization domain-containing protein 2 (Homo sapiens, UniProt Q9HC29); assay: Agonist activity at human NOD2 stably expressed in HEK293 cells co-expressing secreted alkaline phosphatase assessed as NF-kappaB induction by liquid handler-assisted reporter gene assay; how it was run: as §1
Sequence of Nucleotide-binding oligomerization domain-containing protein 2 (Q9HC29 whole entry, the tested form may be a part): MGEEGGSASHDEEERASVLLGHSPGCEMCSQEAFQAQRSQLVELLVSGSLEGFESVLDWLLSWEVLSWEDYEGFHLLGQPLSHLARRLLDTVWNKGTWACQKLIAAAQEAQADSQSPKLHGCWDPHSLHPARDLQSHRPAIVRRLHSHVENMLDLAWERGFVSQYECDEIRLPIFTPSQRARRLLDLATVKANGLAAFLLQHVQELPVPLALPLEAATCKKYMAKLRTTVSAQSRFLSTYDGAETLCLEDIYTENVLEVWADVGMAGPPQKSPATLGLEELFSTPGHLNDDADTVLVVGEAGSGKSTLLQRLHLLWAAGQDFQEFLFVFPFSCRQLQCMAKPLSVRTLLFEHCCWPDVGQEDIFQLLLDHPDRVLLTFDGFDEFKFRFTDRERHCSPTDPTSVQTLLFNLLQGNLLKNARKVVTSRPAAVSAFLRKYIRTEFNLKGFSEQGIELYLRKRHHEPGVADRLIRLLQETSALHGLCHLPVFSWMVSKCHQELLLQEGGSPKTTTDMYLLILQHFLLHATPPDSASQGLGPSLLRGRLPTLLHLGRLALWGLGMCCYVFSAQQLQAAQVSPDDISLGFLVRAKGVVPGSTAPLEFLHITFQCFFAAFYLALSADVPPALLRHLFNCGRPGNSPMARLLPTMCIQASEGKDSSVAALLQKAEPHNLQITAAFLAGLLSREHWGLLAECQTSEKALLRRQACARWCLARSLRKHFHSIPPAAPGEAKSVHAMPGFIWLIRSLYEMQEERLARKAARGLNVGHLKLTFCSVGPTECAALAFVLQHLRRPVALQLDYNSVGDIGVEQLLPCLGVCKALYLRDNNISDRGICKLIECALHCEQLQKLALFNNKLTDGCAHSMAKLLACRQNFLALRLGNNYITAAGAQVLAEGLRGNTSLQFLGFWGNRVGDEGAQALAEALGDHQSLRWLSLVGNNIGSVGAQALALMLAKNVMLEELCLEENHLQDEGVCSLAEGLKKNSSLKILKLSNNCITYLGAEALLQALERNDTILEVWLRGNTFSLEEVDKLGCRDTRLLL

Measured: Activity

CCCCCn1c(N)nc2c(O)cccc21
inactive: all assays above

CCCCCn1c(N)nc2c(N(C)C)cccc21
inactive: all assays above

CCCCCn1c(N)nc2c(OC)cccc21
inactive: all assays above

CCCCCn1c(N)nc2ccc(C)cc21
inactive: all assays above

CCCCCn1c(N)nc2ccccc21
inactive: all assays above

CCCCCn1c(N)nc2c(CC)cccc21
inactive: all assays above

CCCCCn1c(N)nc2cccc(C)c21
inactive: all assays above

CCCCCn1c(N)nc2c3ccccc3ccc21
inactive: all assays above

CCCCCn1c(N)nc2cc(C)ccc21
inactive: all assays above

CCCCCn1c(N)nc2c(N)cccc21
inactive: all assays above
